Assay results from PMC3227417 (Cancer prevention research (Philadelphia, Pa.), 2009).
Like-named read-outs stand apart in the source and are kept apart here.

Legend:
[1] = system: human HT-29 colon tumor xenograft; assay: HT-29 colon tumor xenograft, treatment of established tumors; format: in vivo, mice; settings: for median number of days to reach a tumor weight of 2,000 mg: control 42.8 days; for median number of days to reach a tumor weight of 3,000 mg: control 52.2 days
purified ovine COX-2 = target: T1, purified ovine COX-2 (Ovis aries, UniProt P79208); assay: COX-2 colorimetric enzyme assay with purified isozyme; format: biochemical
T1 sequence (P79208 17-603): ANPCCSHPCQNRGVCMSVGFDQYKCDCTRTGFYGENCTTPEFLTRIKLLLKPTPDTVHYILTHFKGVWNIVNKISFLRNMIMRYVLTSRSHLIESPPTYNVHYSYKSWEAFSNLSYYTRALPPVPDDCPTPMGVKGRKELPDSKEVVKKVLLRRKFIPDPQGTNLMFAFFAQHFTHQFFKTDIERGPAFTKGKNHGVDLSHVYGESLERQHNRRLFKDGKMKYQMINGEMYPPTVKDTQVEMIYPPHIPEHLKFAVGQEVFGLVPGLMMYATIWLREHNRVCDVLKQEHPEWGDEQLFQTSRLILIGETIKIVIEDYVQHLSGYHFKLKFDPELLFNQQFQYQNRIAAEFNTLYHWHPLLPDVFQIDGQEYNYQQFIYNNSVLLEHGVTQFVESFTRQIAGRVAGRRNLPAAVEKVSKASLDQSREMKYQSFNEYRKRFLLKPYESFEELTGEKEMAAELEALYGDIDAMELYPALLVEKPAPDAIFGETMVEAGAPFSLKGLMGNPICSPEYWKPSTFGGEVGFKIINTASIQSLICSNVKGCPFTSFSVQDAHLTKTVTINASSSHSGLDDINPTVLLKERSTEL

purified ovine COX-1 = target: T2, purified ovine COX-1 (Ovis aries, UniProt P05979); assay: COX-1 colorimetric enzyme assay with purified isozyme; format: biochemical
T2 sequence (P05979 25-600): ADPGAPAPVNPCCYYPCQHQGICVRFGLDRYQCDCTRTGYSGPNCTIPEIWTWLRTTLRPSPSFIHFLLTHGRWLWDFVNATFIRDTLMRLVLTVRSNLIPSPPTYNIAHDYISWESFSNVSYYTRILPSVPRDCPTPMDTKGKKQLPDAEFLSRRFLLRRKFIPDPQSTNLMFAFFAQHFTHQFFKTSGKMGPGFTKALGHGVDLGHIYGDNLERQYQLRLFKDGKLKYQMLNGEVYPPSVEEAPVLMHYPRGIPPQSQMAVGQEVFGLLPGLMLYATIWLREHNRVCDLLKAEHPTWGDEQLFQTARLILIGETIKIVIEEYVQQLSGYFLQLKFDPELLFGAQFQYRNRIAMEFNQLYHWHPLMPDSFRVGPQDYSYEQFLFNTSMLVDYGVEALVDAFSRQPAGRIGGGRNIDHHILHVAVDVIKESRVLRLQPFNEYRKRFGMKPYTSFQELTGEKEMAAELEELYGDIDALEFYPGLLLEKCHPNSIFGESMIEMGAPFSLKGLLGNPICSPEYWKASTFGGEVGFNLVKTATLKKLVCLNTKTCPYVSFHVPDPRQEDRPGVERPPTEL

HT-29 colon tumor cells [2] = assay: Growth assay; format: cell-based, human; settings: for continuous treatment required to reach maximum potency of growth inhibition: HT-29 time course
How it was run: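 HT-29 cells were grown in RPMI 1640 with 5% FBS at 37°C under 5% CO2, using only cultures with >95% viability. Cells were seeded at 5,000/well, left 16 h, then treated continuously for 72 h at 37°C. Viable cell number was read as ATP luminescence (CellTiterGlo). A time course experiment used the same read-out. Mean, SE shown.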

HT-29 colon tumor cells [3] = assay: TUNEL apoptosis assay; format: cell-based, human; settings: 24 hours, vehicle 2.3%
How it was run: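 HT-29 cells were seeded at 2 × 10^6 per 10 cm dish and grown 48 h. Medium was then replaced with test compound or vehicle for 24 h. Cells were fixed in 4% formalin on ice for 15 min. Strand breaks were labelled with BrdUrd, detected with anti-BrdUrd Alexa Fluor 488, and nuclei stained with propidium iodide. TUNEL-positive percentage was read by flow cytometry (≥10,000 events). Mean ± SE.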

[4] = system: caspases 3 and 7 activity in HT-29 colon tumor cells; assay: Caspase-Glo 3/7 apoptosis assay; format: cell-based, human; settings: HT-29, 25 µmol/L
How it was run: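 HT-29 cells were seeded at 10,000/well and grown 18–24 h before treatment. Treatment lasted 2–8 h: time course at 25 µmol/L, and dose-response at 5 h exposure. Caspase 3/7 activity was read as luminescence from substrate cleavage (Caspase-Glo 3/7).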

HT-29 colon tumor cells [5] = assay: Proliferation assay; format: cell-based, human; settings: read-out: IC50 to inhibit DNA synthesis (3H-thymidine incorporation); HT-29, 72 h of treatment
NCr-nu/nu mice = format: in vivo
[6] = system: human HT-29 colon tumor xenograft; assay: HT-29 colon tumor xenograft, treatment from day of tumor implantation; format: in vivo
[7] = Pharmacokinetic study, plasma levels after single gastric gavage; format: in vivo, mice; settings: for plasma level: mice, ± SD
[8] = read-out: COX-1 IC50, purified COX-1 isozyme, arachidonic acid, 25°C, 5 min
[9] = 250 mg/kg twice daily gastric gavage, 55 days
[10] = read-out: COX-2 IC50, purified COX-2 isozyme, arachidonic acid, 25°C, 5 min
[11] = purified COX-1 isozyme, arachidonic acid, 25°C, 5 min
[12] = purified COX-2 isozyme, arachidonic acid, 25°C, 5 min

CCc1c2c(nc3ccc(OC(=O)N4CCC(N5CCCCC5)CC4)cc13)-c1cc3c(c(=O)n1C2)COC(=O)[C@]3(O)CC.Cl [Camptosar, irinotecan HCl]
median number of days to reach a tumor weight of 2,000 mg [1]: 48.2 days | median number of days to reach a tumor weight of 3,000 mg [1]: 58.7 days

CS(=O)(=O)c1ccc(C2=C(c3ccccc3)C(=O)OC2)cc1 [Rofecoxib]
IC50 (purified ovine COX-2): 2.7 µM

CSc1ccc(/C=C2/C(C)=C(CC(=O)O)c3cc(F)ccc32)cc1 [SS, sulindac sulfide]
IC50 (purified ovine COX-1): 1.8 µM | continuous treatment required to reach maximum potency of growth inhibition (HT-29 colon tumor cells [2]): ~ 2 days | percentage of apoptotic cells (TUNEL) (HT-29 colon tumor cells [3]; HT-29, 100 µmol/L): 7.1% | percentage of apoptotic cells (TUNEL) (HT-29 colon tumor cells [3]; HT-29, 200 µmol/L): 49.9%

CSc1ccc(/C=C2/C(C)=C(CC(=O)NCCN(C)C)c3cc(F)ccc32)cc1 [SSA]
IC50 (purified ovine COX-1; [8]): > 300 µM | increase in potency compared with SS (growth inhibition) (HT-29 colon tumor cells [2]; HT-29 cell line): ~40 fold | continuous treatment required to reach maximum potency of growth inhibition (HT-29 colon tumor cells [2]): ~ 2 days | optimum treatment time for caspase induction [4]: ~ 4 hours | IC50 (HT-29 colon tumor cells [5]): 1.2 µM | tolerated dosage (NCr-nu/nu mice; mouse, in vivo): up to 300 mg/kg | percentage of apoptotic cells (TUNEL) (HT-29 colon tumor cells [3]; HT-29, 10 µmol/L): 3.6% | percentage of apoptotic cells (TUNEL) (HT-29 colon tumor cells [3]; HT-29, 25 µmol/L): 10.2% | percentage of apoptotic cells (TUNEL) (HT-29 colon tumor cells [3]; HT-29, 50 µmol/L): 91.8% | mean body weight loss averaged over the duration of treatment [6, 9]: 1.1% | mean body weight loss on any given day [6, 9]: ≤ 6% | mean tumor weight ([6]; day 55, 250 mg/kg twice daily, control 2,534 mg): 1,141 mg | median number of days to reach a tumor weight of 2,000 mg [1]: 40.8 days | median number of days to reach a tumor weight of 3,000 mg [1]: 53.2 days | IC50 (purified ovine COX-2; [10]): 164 µM | plasma half-life ([7]; mouse, in vivo, po, 200 mg/kg): 9.9 h

CC1=C(CC(=O)O)c2cc(F)ccc2/C1=C\c1ccc(S(C)(=O)=O)cc1 [Sulindac sulfone, sulindac sulfone]
IC50 (purified ovine COX-1): > 300 µM | COX-1 IC50 (purified ovine COX-1; [11]): lack both COX-1 and COX-2 inhibitory activity | IC50 (purified ovine COX-2): > 300 µM | COX-2 IC50 (purified ovine COX-2; [12]): lack both COX-1 and COX-2 inhibitory activity

CC1=C(CC(=O)O)c2cc(F)ccc2/C1=C\c1ccc([S+](C)[O-])cc1 (stereo not drawn) [Sulindac sulfoxide, sulindac]
COX-1 IC50 (purified ovine COX-1; [11]): lack both COX-1 and COX-2 inhibitory activity | IC50 (purified ovine COX-1; [8]): > 300 µM | IC50 (HT-29 colon tumor cells [5]): 222 µM | tolerated dosage (NCr-nu/nu mice; mice, once daily gastric gavage, 20 days of treatment): ≤ 50 mg/kg | COX-2 IC50 (purified ovine COX-2; [12]): lack both COX-1 and COX-2 inhibitory activity | IC50 (purified ovine COX-2; [10]): > 300 µM | plasma level ([7]; 1 h post gastric gavage of SSA (200 mg/kg)): 50 ± 40 nM | plasma level ([7]; 2 h post gastric gavage of SSA (200 mg/kg)): 60 ± 10 nM | plasma level ([7]; 4 h post gastric gavage of SSA (200 mg/kg)): 50 ± 10 nM | plasma level ([7]; 8 h post gastric gavage of SSA (200 mg/kg)): 50 ± 14 nM | plasma level ([7]; 16 h post gastric gavage of SSA (200 mg/kg)): BLD | plasma level ([7]; 24 h post gastric gavage of SSA (200 mg/kg)): BLD
